Assay results from ChEMBL document CHEMBL1629675, “Novel inhibitor of Plasmodium histone deacetylase that cures P. berghei-infected mice” (Antimicrob Agents Chemother, 2009).
Active and inactive are the calls of the source. No cut-off for these calls is given here.

Tests used:
Plasmodium falciparum [1] = assay: Antimalarial activity against Plasmodium falciparum HB3 assessed as parasite growth inhibition after 48 hrs by standard growth inhibition assay; type: functional, organism-based
Plasmodium falciparum [2] = assay: Antimalarial activity against sPlasmodium falciparum VS/1 assessed as parasite growth inhibition after 48 hrs by standard growth inhibition assay; type: functional
Plasmodium falciparum [3] = assay: Antimalarial activity against chloroquine-resistant Plasmodium falciparum FCB1 assessed as parasite growth inhibition after 48 hrs by standard growth inhibition assay; type: functional, organism-based, FcB1/Columbia
Summary of the method: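 Ring-stage cultures of P. falciparum (3D7, FCB1) in RBCs, 2% hematocrit, at 1% parasitemia, incubated 48 h at 37°C in 90% N2/5% O2/5% CO2 with compound; 0.1% Me2SO control, uninfected-RBC background. Parasitemia counted by FACS on 100,000 Sybr green-stained cells; accepted only if controls grew ≥3-fold. Growth inhibition from background-corrected ratio to control. Triplicate, repeated at least twice.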

Plasmodium falciparum [4] = assay: Antimalarial activity against chloroquine-sensitive Plasmodium falciparum 3D7 assessed as parasite growth inhibition after 48 hrs by standard growth inhibition assay; type: functional, organism-based
Plasmodium falciparum [5] = assay: Antimalarial activity against Plasmodium falciparum Dd2 assessed as parasite growth inhibition after 48 hrs by standard growth inhibition assay; type: functional, organism-based
Plasmodium falciparum [6] = assay: Antimalarial activity against Plasmodium falciparum 7G8 assessed as parasite growth inhibition after 48 hrs by standard growth inhibition assay; type: functional, organism-based
Plasmodium falciparum [7] = assay: Antimalarial activity against Plasmodium falciparum FCR3 assessed as parasite growth inhibition after 48 hrs by standard growth inhibition assay; type: functional, FCR-3/Gambia
Plasmodium falciparum [8] = assay: Inhibition of HDAC in Plasmodium falciparum 3D7 by fluorescent activity assay; type: organism-based
Histone deacetylase = assay: Inhibition of human HDAC in HeLa cells by fluorescent activity assay; type: cell-based
Plasmodium berghei [9] = assay: Antimalarial activity against Plasmodium berghei infected in mouse assessed as decrease in decline in hematocrit rate at 50 mg/kg, […] as splited dose compound with drawn on day 4 measured after 6 weeks; type: functional, organism-based; parameters: dose 50 mg/kg
Summary of the method: (§1)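 ICR mice (five per group) infected intraperitoneally with 10^6 P. berghei NK56 parasites from a donor mouse, then dosed intraperitoneally with 0, 0.05, 0.5, 5 or 50 mg/kg/day split into two doses for 4 days. Parasitemia was read from Giemsa-stained tail-blood thin smears on day 4 (1,500 cells, two microscopists), with Sybr green confirming negative slides. Parasitemia and hematocrit were taken every 4 days over 6 weeks.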

Plasmodium berghei [10] = assay: Antimalarial activity against Plasmodium berghei infected in mouse assessed as decrease in decline in hematocrit rate at 0.5 mg/kg, […] as splited dose compound with drawn on day 4 measured on day 8; type: functional, organism-based; parameters: dose 0.5 mg/kg; summary of the method: as §1
Plasmodium berghei [11] = assay: Antimalarial activity against Plasmodium berghei infected in mouse assessed as decrease in parasites in blood at 5 mg/kg, ip administered as splited dose measured on day 4 relative to control
Plasmodium falciparum [12] = assay: Antimalarial activity against Plasmodium falciparum 3D7 assessed as parasite regrowth measured after 3 days of compound withdrawal at 2.5 nM by standard growth inhibition assay; type: functional, organism-based
Summary of the method: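 Synchronized 3D7 cultures were exposed to 2.5 nM drug, continuously or over a limited interval, and then the drug was removed. Parasitemia was measured by FACS of Sybr green-stained cells every 12 h for 4 days. Growth inhibition was calculated against 0.1% Me2SO-treated controls. Representative of three experiments.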

Plasmodium berghei [13] = assay: Antimalarial activity against Plasmodium berghei infected in mouse assessed as decrease in parasites in blood at 0.5 mg/kg, ip administered as splited dose compound with drawn on day 4 measured on day 8
Plasmodium berghei [14] = assay: Antimalarial activity against Plasmodium berghei infected in mouse assessed as decrease in parasites in blood at 50 mg/kg, ip administered as splited dose compound with drawn on day 4 measured after 6 weeks
Plasmodium berghei [15] = assay: Antimalarial activity against Plasmodium berghei infected in mouse assessed as decrease in parasites in blood at 0.5 mg/kg, ip administered as splited dose measured on day 4 relative to control
Plasmodium berghei [16] = assay: Antimalarial activity against Plasmodium berghei infected in mouse assessed as decrease in parasites in blood at 0.05 mg/kg, ip administered as splited dose measured on day 4
Plasmodium berghei [17] = assay: Antimalarial activity against Plasmodium berghei infected in mouse assessed as decrease in parasites in blood at 5 mg/kg, ip administered as splited dose compound with drawn on day 4 measured on day 20
Plasmodium falciparum [18] = assay: Antimalarial activity against Plasmodium falciparum 3D7 trophozoites assessed as parasite growth inhibition at […] nM after 14 hrs by standard growth inhibition assay; settings: 3D7, 14 h
Mus musculus [19] = assay: Toxicity in ICR mouse assessed as clinical signs of distress after 14 days at 5 to 100 mg/kg, iv once daily; type: organism-based; parameters: dose 5-100 mg/kg, route intravenous; settings: in vivo, 336 h
Mus musculus [20] = assay: Toxicity in ICR mouse assessed as mild increase in erythroid mass after 5 days at 0.5 to 50 mg/kg, iv once daily; type: organism-based, Erythrocyte; parameters: dose 0.5-50 mg/kg, route intravenous; settings: in vivo, 120 h
Mus musculus [21] = assay: Toxicity in ICR mouse assessed as severe increase in erythroid mass after 5 days at 0.5 to 100 mg/kg, iv once daily; type: organism-based, Erythrocyte; parameters: dose 0.5-100 mg/kg, route intravenous; settings: in vivo, 120 h
Plasmodium falciparum [22] = assay: Antimalarial activity against Plasmodium falciparum 3D7 schizonts assessed as parasite growth inhibition at […] nM after 14 hrs by standard growth inhibition assay; settings: 3D7, 14 h
Mus musculus [23] = assay: Toxicity in ICR mouse assessed as mild increase in erythroid mass after 14 days at 5 to 50 mg/kg, iv once daily; type: organism-based, Erythrocyte; parameters: dose 5-50 mg/kg, route intravenous; settings: in vivo, 336 h
Mus musculus [24] = assay: Toxicity in ICR mouse assessed as severe increase in erythroid mass after 14 days at 5 to 100 mg/kg, iv once daily; type: organism-based, Erythrocyte; parameters: dose 5-100 mg/kg, route intravenous; settings: in vivo, 336 h
Plasmodium falciparum [25] = assay: Antimalarial activity against Plasmodium falciparum 3D7 rings assessed as parasite growth inhibition at […] nM measured at end of the experiment by standard growth inhibition assay; type: functional
Plasmodium falciparum [26] = assay: Antimalarial activity against Plasmodium falciparum 3D7 rings assessed as parasite growth inhibition at […] nM after 14 hrs by standard growth inhibition assay; settings: 3D7, 14 h
Mus musculus [27] = assay: Toxicity in ICR mouse assessed as death after 14 days at 5 to 100 mg/kg, iv once daily; type: organism-based; parameters: dose 5-100 mg/kg, route intravenous; settings: in vivo, 336 h
Plasmodium berghei [28] = assay: Antimalarial activity against Plasmodium berghei infected in mouse assessed as mouse survival days at 0.5 mg/kg, […] as splited dose measured on day 4 relative to control; type: functional
Summary of the method: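 P. berghei NK56 blood from donor ICR mice (≥10% parasitemia), diluted in PBS; 10^6 parasites given ip to groups of five ICR mice. Treatment started simultaneously: ip, 0, 0.05, 0.5, 5 or 50 mg/kg/day in two daily doses for 4 days. Mice monitored up to 6 weeks or until death; survival counted from treatment start; paired Student t test.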

Mus musculus [29] = assay: Toxicity in ICR mouse assessed as moderate increase in erythroid mass after 14 days at 5 to 50 mg/kg, iv once daily; type: organism-based, Erythrocyte; parameters: dose 5-50 mg/kg, route intravenous; settings: in vivo, 336 h
Plasmodium falciparum [30] = assay: Antimalarial activity against Plasmodium falciparum 3D7 trophozoites assessed as parasite growth inhibition at […] nM measured at end of the experiment by standard growth inhibition assay; type: functional
Mus musculus [31] = assay: Toxicity in ICR mouse assessed as moderate increase in erythroid mass after 5 days at 0.5 to 100 mg/kg, iv once daily; type: organism-based, Erythrocyte; parameters: dose 0.5-100 mg/kg, route intravenous; settings: in vivo, 120 h
Mus musculus [32] = assay: Toxicity in ICR mouse assessed as death after 5 days at 0.5 to 100 mg/kg, iv once daily; type: organism-based; parameters: dose 0.5-100 mg/kg, route intravenous; settings: in vivo, 120 h
Plasmodium falciparum [33] = assay: Antimalarial activity against Plasmodium falciparum 3D7 schizonts assessed as parasite growth inhibition at […] nM measured at end of the experiment by standard growth inhibition assay; type: functional
Plasmodium berghei [34] = assay: Antimalarial activity against Plasmodium berghei infected in iv dosed mouse assessed as decrease in parasites in blood; type: functional, organism-based; settings: in the assay text read “ip dosed” for “iv dosed”; summary of the method: as §1
Mus musculus [35] = assay: Toxicity in ICR mouse assessed as clinical signs of distress after 5 days at 0.5 to 100 mg/kg, iv once daily; type: organism-based; parameters: dose 0.5-100 mg/kg, route intravenous; settings: in vivo, 120 h
[36] = Plasmodium falciparum, HB3, 48 h
[37] = Plasmodium falciparum, VS/1, 48 h
[38] = Plasmodium falciparum, FcB1/Columbia, 48 h
[39] = Plasmodium falciparum, 3D7, 48 h
[40] = Plasmodium falciparum, 7G8, 48 h
[41] = Plasmodium falciparum, FCR-3/Gambia, 48 h
[42] = Plasmodium falciparum, Dd2, 48 h

Cl.Nc1cccc(-c2csc(NC(=O)CCCCCCC(=O)NO)n2)c1
IC50 (Plasmodium falciparum [1]): 0.02 µM
IC50 (Plasmodium falciparum [2]): 0.023 µM
IC50 (Plasmodium falciparum [3]): 0.015 µM
IC50 (Plasmodium falciparum [4]): 0.03 µM
IC50 (Plasmodium falciparum [5]): 0.012 µM
IC50 (Plasmodium falciparum [6]): 0.01 µM
IC50 (Plasmodium falciparum [7]): 0.022 µM
IC50 (Plasmodium falciparum [8]): 0.05 µM
IC50 (Histone deacetylase): 0.0076 µM

Nc1cccc(-c2csc(NC(=O)CCCCCCC(=O)NO)n2)c1 [listing 1 of 2 here]
Activity (Plasmodium berghei [9]): Active
Activity (Plasmodium berghei [10]): Active
Activity (Plasmodium berghei [11]): Active
Activity (Plasmodium falciparum [12]): Active
Activity (Plasmodium berghei [13]): inactive
Activity (Plasmodium berghei [14]): Active
Activity (Plasmodium berghei [15]): Active
Activity (Plasmodium berghei [16]): inactive
Activity (Plasmodium berghei [17]): inactive

O=C(CCCCCCC(=O)NC12CC3CC(CC(C3)C1)C2)NO
IC50 (Plasmodium falciparum [1]; [36]): 9.55 µM
IC50 (Plasmodium falciparum [2]; [37]): 8.12 µM
IC50 (Plasmodium falciparum [3]; [38]): 6.55 µM
IC50 (Plasmodium falciparum [4]; [39]): 11 µM
IC50 (Plasmodium falciparum [6]; [40]): 10 µM
IC50 (Plasmodium falciparum [7]; [41]): 9.58 µM
IC50 (Plasmodium falciparum [8]; Plasmodium falciparum, 3D7): 0.658 µM
IC50 (Histone deacetylase): 0.42 µM

O=C(CCCCCCC(=O)Nc1ccc(-c2ccccc2)cc1)NO
IC50 (Plasmodium falciparum [1]; [36]): 0.11 µM
IC50 (Plasmodium falciparum [2]; [37]): 0.115 µM
IC50 (Plasmodium falciparum [3]; [38]): 0.08 µM
IC50 (Plasmodium falciparum [4]; [39]): 0.129 µM
IC50 (Plasmodium falciparum [5]; [42]): 0.085 µM
IC50 (Plasmodium falciparum [6]; [40]): 0.1 µM
IC50 (Plasmodium falciparum [7]; [41]): 0.115 µM
IC50 (Plasmodium falciparum [8]; Plasmodium falciparum, 3D7): 0.06 µM

N[C@@H](Cc1ccccc1)C(=O)Nc1ccccc1-c1ccc(NC(=O)CCCCCCC(=O)NO)cc1
IC50 (Plasmodium falciparum [1]; [36]): 0.18 µM
IC50 (Plasmodium falciparum [2]; [37]): 0.175 µM
IC50 (Plasmodium falciparum [3]; [38]): 0.095 µM
IC50 (Plasmodium falciparum [4]; [39]): 0.22 µM
IC50 (Plasmodium falciparum [5]; [42]): 0.17 µM
IC50 (Plasmodium falciparum [6]; [40]): 0.16 µM
IC50 (Plasmodium falciparum [7]; [41]): 0.15 µM
IC50 (Plasmodium falciparum [8]; Plasmodium falciparum, 3D7): 0.449 µM

O=C(CCCCCCC(=O)Nc1nc(-c2ccccc2)cs1)NO
IC50 (Plasmodium falciparum [1]; [36]): 0.007 µM
IC50 (Plasmodium falciparum [2]; [37]): 0.006 µM
IC50 (Plasmodium falciparum [3]; [38]): 0.006 µM
IC50 (Plasmodium falciparum [4]; [39]): 0.015 µM
IC50 (Plasmodium falciparum [5]; [42]): 0.006 µM
IC50 (Plasmodium falciparum [6]; [40]): 0.008 µM
IC50 (Plasmodium falciparum [8]; Plasmodium falciparum, 3D7): 0.03 µM
IC50 (Histone deacetylase): 0.0066 µM

O=C(CCCCCC(=O)Nc1cccc2cccnc12)NS
IC50 (Plasmodium falciparum [1]; [36]): 8.99 µM
IC50 (Plasmodium falciparum [2]; [37]): 9.91 µM
IC50 (Plasmodium falciparum [3]; [38]): 6.78 µM
IC50 (Plasmodium falciparum [4]; [39]): 9.75 µM
IC50 (Plasmodium falciparum [5]; [42]): 7.55 µM
IC50 (Plasmodium falciparum [6]; [40]): 5.55 µM
IC50 (Plasmodium falciparum [7]; [41]): 6.75 µM
IC50 (Plasmodium falciparum [8]; Plasmodium falciparum, 3D7): 4.55 µM
IC50 (Histone deacetylase): 0.044 µM

Nc1cccc(-c2csc(NC(=O)CCCCCCC(=O)NO)n2)c1 [listing 2 of 2 here]
inhibition at 0.00125 µM (Plasmodium falciparum [18]): 35%
Activity (Mus musculus [19]): Non-toxic
Activity (Mus musculus [20]): Non-toxic
Activity (Mus musculus [21]): Non-toxic
inhibition at 0.00125 µM (Plasmodium falciparum [22]): 25%
Activity (Mus musculus [23]): Non-toxic
IC50 (Plasmodium falciparum [2]): 0.001 µM
Activity (Mus musculus [24]): Non-toxic
inhibition at 0.00125 µM (Plasmodium falciparum [25]): < 5%
inhibition at 0.00125 µM (Plasmodium falciparum [26]): 15%
Activity (Mus musculus [27]): Non-toxic
Survival (Plasmodium berghei [28]): 23.6 days
Activity (Mus musculus [29]): Non-toxic
inhibition at 0.00125 µM (Plasmodium falciparum [30]): 25%
Activity (Mus musculus [31]): Non-toxic
Activity (Mus musculus [32]): Non-toxic
IC50 (Plasmodium falciparum [6]): 0.0004 µM
inhibition at 0.00125 µM (Plasmodium falciparum [33]): 20%
IC50 (Plasmodium berghei [34]): 0.5 mg/kg/day
Activity (Mus musculus [35]): Non-toxic
IC50 (Plasmodium falciparum [8]): 0.00023 µM
IC50 (Histone deacetylase): 0.0039 µM
